In the library only some 4.8% were active in any assay of this set; here they are far more common.
Jurkat NFkB inh – inhibitors of the PMA/ionomycin-induced NF-kB reporter in Jurkat cells | 330,000 compounds, 0.53% hits | PMA/ionomycin-induced NF-kB luciferase reporter, luminescence | AID 435003 | inhibition, % at 4 µM; in the data active means inhibition above about 50%
HSF1 inh – HSF1 inhibition | NIH3T3-HGL HSE-luciferase, MG132-induced, luminescence 8 h; hits give low values | activity change, negative = inhibition, % at 7.5 µM (by protocol) | 300,000 compounds, 0.77% hits | AID 2098;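 active means more than half of replicate wells show activity change below -50%, luminescence cut by over half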;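 further: luciferase reports HSF-1 transcriptional activity via heat shock element; 0% = median of DMSO wells and -100% = zero luminescence signal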
T cruzi repl – T. cruzi replication inhibition. T. cruzi beta-gal in NIH3T3, luminescence, 90 h. inhibition, % (no concentration beside the values). 300,000 compounds, 1.4% hits. AID 1885;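 active means mean inhibition across valid replicates above about 55%, limit read from the data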;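 further: signal also drops with host cell toxicity which is not excluded here; 0% = plate median of DMSO wells and 100% = zero luminescence signal; higher percent means less beta-gal luminescence so fewer parasites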
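System: NIH/3T3 fibroblasts plus reporter T. cruzi. Medium: DMEM plus 2% FBS. Probe or stimulus: 5000 reporter trypomastigotes per well. Compound: single 50 nL compound addition per well in DMSO. Incubation: co-culture of at least 90 h after 3 h attachment. Detection: GalScreen β-gal luminescence, detergent lysis, 60 min. Evaluation: parasite load inhibition, %.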
697 NFkB inh – inhibitors of the PMA/ionomycin-induced NF-kB reporter in 697 B cells | 697 B-cell NF-kB luciferase reporter, 16 h | inhibition, % at 4 µM | 330,000 compounds, 0.33% hits | AID 435022; in the data active means inhibition above about 35%
GPR7 antag – human neuropeptides B/W receptor 1 antagonism; P48145; GPR7-expressing cells, fluorescence antagonist assay; inhibition, % at 4.4 µM; 290,000 compounds, 1.1% hits; in the data active means inhibition above about 16%, passing the limit was not always enough;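 further: cells stimulated with the agonist NPW; 0% = agonist with vehicle and 100% = vehicle without agonist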
Target sequence (P48145 whole entry, looked up): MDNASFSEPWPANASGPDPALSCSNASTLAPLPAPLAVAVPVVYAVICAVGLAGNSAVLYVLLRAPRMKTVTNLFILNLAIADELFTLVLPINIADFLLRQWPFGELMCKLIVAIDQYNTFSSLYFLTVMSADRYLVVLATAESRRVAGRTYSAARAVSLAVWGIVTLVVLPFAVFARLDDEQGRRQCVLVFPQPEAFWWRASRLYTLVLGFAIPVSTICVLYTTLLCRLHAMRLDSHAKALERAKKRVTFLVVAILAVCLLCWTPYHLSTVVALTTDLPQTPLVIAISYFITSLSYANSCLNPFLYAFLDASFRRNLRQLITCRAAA
HSF1 activator – increases HSF-1 driven luciferase reporter signal | NIH3T3-HGL HSF-1 luciferase reporter, MG132, 8 h; 100% = twice DMSO control signal | activation, % at 9 µM | 300,000 compounds, 1.7% hits;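 active means mean replicate activation of at least 50% with a set share of replicates each reaching 50%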;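 further: 0% = median of the neutral control wells and 100% = twice that signal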
An asterisk follows results filed as active; / = not tested or not shown.

SMILES	Jurkat NFkB inh	HSF1 inh	T cruzi repl	697 NFkB inh	GPR7 antag	HSF1 activator
O=C(CNC(=O)c1ccco1)Nc1ccc2c(c1)OCCO2	-39	-67*	-7	-118	/	-70
CCn1c(SCC(=O)Nc2ccc3c(c2)OCCO3)nnc1C1CC1	10	1	-8	-6	-6	14
N#Cc1c(SCc2ccc(Cl)cc2)sc(C(=O)c2ccccc2)c1N	18	1	26	21	-7	3
COc1ccc(Br)cc1CN1CCN(C(=O)c2ccco2)CC1	13	2	4	-9	4	-6
CN1CCCN(Cc2nc(-c3ccc(Cl)cc3)no2)CC1	-32	-7	0	-10	-2	-2
C=CCn1cc(/C=C/c2cc[n+](C)cc2)c2ccccc21	21	-3	55*	5	-16	-5
O=C(N/N=C/C(Br)=C\c1ccccc1)c1cccs1	-74	105	-21	-182	-12	101*
COC(=O)c1c(NC(=O)CN2C(=O)NC3(CCCCC3C)C2=O)sc2c1CCC2 (stereo not drawn)	1	/	/	7	/	/
O=C(c1ccccc1)N1CCN(C(=O)c2ccc3c(c2)OCO3)CC1	-6	-9	-7	12	7	-5
COc1ccccc1/C=C(/CC(=O)NCc1ccc2c(c1)OCO2)c1nc2ccccc2s1	4	4	55*	1	-4	2
O=C(c1ccc2c(c1)OCO2)C1CCCN(C2CCN(CCc3ccccc3)CC2)C1 (stereo not drawn)	44	-9	69*	1	-1	0
COc1cc(OC)cc(C(=O)NCC(=O)OCc2cc(=O)oc3cc(OC)ccc23)c1	5	0	-33	14	-9	13
CC(C)n1cc(CN2CCCC(CNS(=O)(=O)c3cccc4cccnc34)C2)cn1 (stereo not drawn)	2	-66*	64*	-16	13	-71
Cn1nc([N+](=O)[O-])nc1Oc1ccccc1C(=O)N1CCOCC1	7	1	93*	12	-10	-8
O=C(Nc1ccncc1)c1cccc(S(=O)(=O)N2CCN(c3ccc(F)cc3)CC2)c1	29	-2	58*	1	/	-4
Cc1ccccc1CN(C)C(=O)COC(=O)CSc1ccc([N+](=O)[O-])cc1	2	-9	-5	22	/	-8
COc1cc2nc(N(CCCN(C)C)C(=O)c3ccc(S(=O)(=O)N4CCc5ccccc5C4)cc3)sc2cc1OC	-7	0	57*	5	/	-13
O=S(=O)(Nc1cccc(-n2cnnn2)c1)c1cc(Cl)ccc1Cl	7	-88*	-26	-13	-9	-91
N#Cc1c(NC(=O)/C=C/C(=O)O)sc2c1CCN(Cc1ccccc1)C2	-10	16	-7	-3	5	59*
CC(/C=N/NC(=O)NC1CCCCC1)=C\c1ccccc1	-16	12	24	-20	-5	17
COc1ccccc1NC(=O)N1CCN(c2ccnc3cc(Cl)ccc23)CC1	9	1	1	22	4	-1
C=CCn1c(CCNC(=O)c2ccc(Cl)c(Cl)c2)nnc1SCCOc1ccc(OC)cc1	4	73	5	11	0	128*
FC(F)(F)Oc1ccc(NC(=S)Nc2ccccc2N2CCOCC2)cc1	7	-12	-19	-4	-11	-18
CC1CCN(CC(=O)Nc2ccc(S(=O)(=O)NC3CC3)cc2)CC1	5	-65*	-11	3	7	-72
O=S(=O)(N1CCCCC1)N1CCN(CC(O)COc2ccc3cc(Br)ccc3c2)CC1 (stereo not drawn)	13	13	55*	12	22	25
SMILES	Jurkat NFkB inh	HSF1 inh	T cruzi repl	697 NFkB inh	GPR7 antag	HSF1 activator
Cc1ccc(CSc2ncn(-c3ccccc3)n2)cc1	-12	22	11	12	-2	22
Cc1ccsc1C(=O)NCCc1c[nH]c2ccccc12	-39	17	0	-33	5	41
CCCCC1C2=C(CC(C)(C)CC2=O)OC2=C1C(=O)CC(C)(C)C2	2	2	33	-14	8	12
CCOc1cccc(CNCCSc2nnnn2C)c1	-11	2	-10	7	-1	1
Cc1ccc(NC(=O)CSc2nc3ccccc3c(=O)n2CCCN2CCCCC2)cc1Cl	12	-1	56*	-15	25*	30
COc1ccc(OC)c(CC(=O)Nc2ccc3c(c2)CCC3)c1	7	1	7	5	5	12
CC1(C)CC(CCN)(Cc2ccccc2Cl)CCO1 (stereo not drawn)	-11	15	30	-13	-9	60*
C=C(C)CN(CC)c1nc(N)c(C#N)c(CC#N)c1C#N	-8	69	-3	-5	-6	75*
Cc1ccccc1N1CCN(C2CCCN(C(=O)c3snnc3C)C2)CC1 (stereo not drawn)	5	3	-4	13	-14	2
CC(C(=O)Nc1ccccc1Br)N1c2cccc3cccc(c23)S1(=O)=O (stereo not drawn)	7	35	6	3	-18	67*
CC(NC(=O)Cc1ccsc1)c1ccc(F)cc1 (stereo not drawn)	5	13	-9	0	-10	7
O=S(=O)(NCC(c1cccnc1)N1CCN(Cc2ccccc2)CC1)c1cc(F)ccc1F (stereo not drawn)	20	0	59*	8	0	-1
Cc1ccc(Nc2nc(NCCCN3CCOCC3)nc(N)c2[N+](=O)[O-])cc1	9	41	-13	-33	-4	69*
COCCOc1cc(-n2ccnc2SC)c(Cl)cc1Cl	-9	-1	-2	-1	-8	-4
CC(=O)N1c2ccc(S(=O)(=O)NCC3CCC(C(=O)Nc4cccc(C)n4)CC3)cc2CC1C (stereo not drawn)	30	-1	5	-8	4	-3
O=C(O)c1ccccc1COc1ccccc1Cl	3	-56*	-2	3	-2	-58
Cc1ccc(C2CCN(C(=O)Nc3ccccc3)C2)cc1 (stereo not drawn)	-56	24	12	-64	-4	45
CC(=O)Oc1c(Cl)cc(Cl)cc1/C=C/c1ccc2ccccc2n1	-3	119	-11	-18	-5	161*
CCc1ccc(NC(=O)C/C(C)=N/NC(=O)COc2ccccc2C)cc1	-11	5	-11	-10	-3	15
COc1ccc(OC)c(CCNC(=O)C2CCN(c3ncnc4c3nc3n4CCCCC3)CC2)c1	-5	-3	7	3	-22	-1
COc1ccc2[nH]c(C(O)(Cc3cccnc3)Cc3cccnc3)cc2c1	5	-18	57*	15	5	-12
CN(C)CCCNC(=S)Nc1ccc(Br)cc1	-2	7	1	3	13	6
CN1C(C(=O)Nc2ccc(OC(F)(F)F)cc2)=CC(c2cccs2)=NS1(=O)=O	12	-74*	22	-6	-9	-80
